B1: tRNA (parent)
chain: GUUCCGUUGGCGUAAUGGUAACGCGUCUCCCUCCUAAGGAGAAGACUGCGGGUUCGAGUCCCGUACGGAACG

Variants at the floor of the assay were thinned out.

The variants in this data set derive from B1. The data set is described as follows: yeast fitness relative to wild type (ratio to wild type); higher = fitter; tRNA-Arg(CCU), competitive growth, 37 C, YPD. Put shortly:
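The tRNA-Arg(CCU) gene variants were made by chemical synthesis with a 3% per-site mutation rate at 69 sites and inserted at the native genomic locus of Saccharomyces cerevisiae. After pooling, the strains were competed in YPD at 37°C for 24 hours in six parallel replicates. Gene amplicons from the start population and each end population were read by 100-nucleotide paired-end sequencing, and Darwinian fitness relative to wild type was taken from genotype frequency changes. Genotypes needed ≥ 100 starting reads, and estimates < 0.5 were set to 0.5.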
In the case of GUUACGUUGGCGUAAUGGCAACGCGUCUCCCUCCUAAGGAGGAGACUGCGGGUUCGAGUGCCGUACGGAACG [C4A U19C A42G C60G], the yeast fitness is no more than 0.5. In the case of GUUACGAUGGCGUAAUGGUAACGCGUCUCCCUCCCAAGGAGAAGACUGCGGGUUCGAGUCCCGUACGGAACG [C4A U7A U35C], the yeast fitness is no more than 0.5. With GUUACGUCGGCGUAAUGGUAACGCGUCUCCCUCCUAAGGAGAAGACCGCGGGUUCGAGUCCCGUACGGAACG [C4A U8C U47C], the yeast fitness came out at 0.579. Turning to GUUACGUUGGCGUAAUGGUAACGCGUCUCCCUCCUAACGAGAAGACUGCGGGUUCGAGUCCCGUACGACACG [C4A G38C G68A A69C], the yeast fitness is no more than 0.5.

Turning to GUUACGUUGGCGUAAAGGUAACGCGUCUCCCUCCUAAGGAGAAGACUGCGGGUUCGAGUCCCGUACGGAACG [C4A U16A], the yeast fitness came out at 0.823. The same measure for GUUACGUUGGCGUAACGGUAACGCGUCUCCCUCCUAAGGAGAAGACUGCGGGUUCGAGUCCCGUACGGAACG [C4A U16C]: 0.702. Turning to GUUACGGUGGCGUAAUGGUAACGCGUUUCCCUCCUAAGGAGAAGCCUGCGGGUUCGAGUCCCGUACGGAACG [C4A U7G C27U A45C], the yeast fitness is no more than 0.5.

As for GUUACGUUGGCGUAAUGGUAACGCGACUCCCGCCUAAGGAGAAGACUGCGGGUUCGAGUCCCGUGCGGAACG [C4A U26A U32G A65G], the yeast fitness was 0.793. With GUUACGUCGGCGUUAUGGUCACGCGUCGCCCUCCUAAGGAGAAGACUGCGGGUUCGAGUCCCGUACGGAACG [C4A U8C A14U A20C U28G], the yeast fitness came to 0.54. The same measure for GUUACGUUGGCGUAACAGUAACGCGUCUCCCUCCUAAGGAGAAGACUGCGGGUUCGAGACCCGUACGGAACG [C4A U16C G17A U59A]: no more than 0.5; for GUUACGUUGGCGUAAUGGUAACGCGUCUCCCUCCUAAGGAGAAGACUGCGCGUACCAGUCCCGUACGGAACG [C4A G51C U54A G56C]: no more than 0.5; for GUUACGUGGGCGUAAUGGUAACGCGUCUCCCUCCUAAGGACAAGGCUGCGGGUUCGAGUCCCGUACGGAACG [C4A U8G G41C A45G]: 0.703.

With GUUACGAAGGCGUAAUGGUAACGCGUCUCCCUCCUAAGGAGAAGAAUACGGGUUCGAGUCCCGGACGGAACG [C4A U7A U8A C46A G48A U64G], the yeast fitness is no more than 0.5.

For GUUACGUUGGCGUAAUGGUAACGCAUCUACCUCCUAGGGAGAAGACUGCCGGUUCGAGUGCCAUACGGAACG [C4A G25A C29A A37G G50C C60G G63A], the yeast fitness was no more than 0.5. With GUUACGUUGGCGUAACAGUAACGCGUCUCCCUCCUAAGGAGAAGACUGCGGGUUCAAGUCUCGUACGGAACG [C4A U16C G17A G56A C61U], the yeast fitness is no more than 0.5. With GUUACGAUGGCGAAAUGGUAACGCGUCUCACUCCUAAGGAGAAGACUGCGGGUUCGAGUCCCGCACGGAACG [C4A U7A U13A C30A U64C] the figure was 0.56; with GUUACGUUGGCGUAAUGGUAACGCUUCUCCCUCCUAAGGAGAAGACUGCGGGUUCGAGUCCCGUCCGGAACG [C4A G25U A65C], no more than 0.5. The same measure for GUUACGUCGGCGUAAUGGUAACGCGUCUCCCUCCUAAGGAGAAGACUGCGGGUUCGAGUCCCGUACGGAACG [C4A U8C]: 0.887; for GUUACGUAGGCGUAAUGGUAACGCGUCUCCCUCCUAAGGAGAAGACUGCGGGUUCGAGUCCCGUACGGAACG [C4A U8A]: 0.694. Turning to GUUACGAUGGCGUAAUGGUAACGCGUCUCCCUCCUAAGGAGAAGAUUGCGGGUUCGAGUCCCGUACGGAACG [C4A U7A C46U], the yeast fitness was no more than 0.5. With GUUACGUUGGCGUAAUGGUAACGCGUCACCCUCCUAAGGAGAAGACUGCGGGUUCGAGUCCUGUAAGGAACG [C4A U28A C62U C66A] the figure was no more than 0.5; with GUUACGUUGGCGUAAUGGUAACGCGUCUCCCUCCUAAGAAGAAGACUGCGGGUUUGAGGCCCGUACGCAACG [C4A G39A C55U U59G G68C], no more than 0.5. GUUACGUUGGCGUAAUGGUAACGCGACUCCCGCCUAAGGAGCAGACUGCGGGUUCGUGUCCCGUACGGAACG [C4A U26A U32G A42C A57U]: the yeast fitness is no more than 0.5.

In the case of GUUACGUUGGCGCAAUGGUAACGCGUCACCCUCGUAAGGAGAAGACUGCGGGUUCGAGUCCCGUACGGAACG [C4A U13C U28A C34G], the yeast fitness is no more than 0.5. With GUUACGUUGGCGAAAUGGUAACGCGUCUCCCUCCUAAGGAGAAGACUGCGGGUUCGAGUCCCAUACGGAACG [C4A U13A G63A] the figure was no more than 0.5; with GUUACGUUGGCGUAAUGGUAACGCGGCUCCCUCCUAAGGAGAAGACUGCGGGGUCGAGUCCCGUACGGAACG [C4A U26G U53G], no more than 0.5; with GUUACGCUGGCGUAAUGGUACUGCGUCUCCCUCCUAAGGAGAAGACUGCCGGUUCGAGUCCCGUACGGAUCG [C4A U7C A21C C22U G50C A70U], no more than 0.5.

For GUUACGUUGGCGUAAUGGUAACGCGUCCCCCUCCUAAGGAGAAGACUGCGGGUUCGAGUCCCGUACGGAACG [C4A U28C], the yeast fitness is 0.64. On to GUUACGCUGGCGUAAUGGUAACGGGUCUCCCUCCUAAGGAGAAGACUGCGGGUUCGAGUCACGUAUGGAACG [C4A U7C C24G C61A C66U], for which the yeast fitness is no more than 0.5. In the case of GUUACGUUGGCGUAAAGGUAACGCGUCUGCCCCCUAAGGAGAAGACUGCGGGUUUGAGUCCCGUAUGGAACG [C4A U16A C29G U32C C55U C66U], the yeast fitness is no more than 0.5. For the variant GUUACGGUGGCCUAAUGGUAACGCGUCUCCCUCCUAAGGAGAAGACUGCGGGUUCGAGUCCCGUACGGAACG [C4A U7G G12C], the yeast fitness was 0.549. The same measure for GUUACGGUGGCCUAAUGGUAACGCGUCUCCCUCCUAAGGAGAAGACUGCGGGUUCGAGUUCGGUACGGAACG [C4A U7G G12C C60U C62G]: no more than 0.5; for GUUACGUUGGCGCAAUGGUCACGCGUCUCCCUCAUAAGCAGAUGACUGCGGGUUCGAGUCCCGUACGGAACG [C4A U13C A20C C34A G39C A43U]: no more than 0.5; for GUUACGUUGGCGUAAUGGUAACGCGUCUCCCUCCUAAGGAGAAGACUGCGGGUUCCAGUGCCGUAUGGAACG [C4A G56C C60G C66U]: 0.568.

Take GUUACGUUGGCGUAAUGGUAACGCGUCUCCCUCCUAAGAAGAAGACUGCGGGUUCGAGUCCCCUACGGAACG [C4A G39A G63C]: the yeast fitness was no more than 0.5. With GUUACGAUGGCGUGAUCGUAACGCGUCUCCCUCCUAAGGAGAAGACUGCGGGUUCGAGUCCCGUACGGAACG [C4A U7A A14G G17C] the figure was no more than 0.5. Regarding GUUACGUGGGCGUAAUGGUAACGCGUCUCCCUCCUAAGGAGAAGACUGCGGGUUCGAGUCCCGCACGGAACG [C4A U8G U64C], the yeast fitness worked out at 0.545.

The record behind these values is the RNAGym collection of RNA variant scans (doi:10.1126/science.aae0568).
